According to ChEMBL document CHEMBL2412994, “Solid phase synthesis of Smac/DIABLO-derived peptides using a 'Safety-Catch' resin: identification of potent XIAP BIR3 antagonists” (Bioorg Med Chem, 2013):
pKd: −log10 of the molar value. Blank lines part the entries; values can stand above or below the molecule they belong to. Activity calls are given as the source filed them. The rule behind the calls is not given here. Square brackets hold non-standard residues; d marks the D form. Peptide text beside a SMILES is read from it. Phg = N[C@H](C(=O)O)c1ccccc1; NMeA = CN[C@@H](C)C(=O)O

How the values were obtained:
MDA-MB-231 = assay: Cytotoxicity against human MDA-MB-231 cells assessed as cell viability after by MTT assay; assay type: functional
How it was run: (§1)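 MTT viability assay. MDA-MB-231 cells were seeded at 1 × 10⁴ cells/well and MCF-7 cells at 2 × 10⁴ cells/well, then held 24 h at 37 °C in 5% CO₂. Medium was replaced with treatments; vehicle controls received matched DMSO. After 72 h, MTT (10 mg/ml stock) was added for 2 h in the dark. Formazan was dissolved in DMSO and read at 550 nm. Viability relative to untreated control at 100 µM.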

MCF7 = assay: Cytotoxicity against human MCF7 cells assessed as cell viability after by MTT assay; assay type: functional; how it was run: as §1
[1] = target: E3 ubiquitin-protein ligase XIAP (Homo sapiens, UniProt P98170); assay: Binding affinity to XIAP BIR3-domain (unknown origin)
Sequence of E3 ubiquitin-protein ligase XIAP (P98170 whole entry): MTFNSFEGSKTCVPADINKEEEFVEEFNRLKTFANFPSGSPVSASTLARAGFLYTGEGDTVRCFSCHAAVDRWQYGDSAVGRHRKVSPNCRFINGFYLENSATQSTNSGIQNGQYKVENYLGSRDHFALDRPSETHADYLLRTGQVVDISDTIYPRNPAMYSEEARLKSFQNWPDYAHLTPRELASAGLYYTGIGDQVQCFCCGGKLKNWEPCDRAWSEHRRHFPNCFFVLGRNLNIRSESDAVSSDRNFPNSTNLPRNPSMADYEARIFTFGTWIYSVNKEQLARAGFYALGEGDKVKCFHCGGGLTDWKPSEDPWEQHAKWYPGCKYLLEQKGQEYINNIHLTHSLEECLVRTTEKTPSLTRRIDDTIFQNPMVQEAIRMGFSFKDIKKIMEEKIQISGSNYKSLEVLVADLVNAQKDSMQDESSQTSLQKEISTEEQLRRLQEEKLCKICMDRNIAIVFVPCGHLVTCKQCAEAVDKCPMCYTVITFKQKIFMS

Molecule: CN[C@@H](C)C(=O)N[C@H](C(=O)N1C[C@H](Oc2ccccc2)C[C@H]1C(=O)NC(c1ccccc1)c1ccccc1)C(C)(C)C
Activity (MDA-MB-231): 50.3% | Activity (MCF7): 58.6%

pKd [1]: 7.52
Molecule: CC(C)[C@H](NC(=O)[C@H](C)N)C(=O)N1CCC[C@H]1C(=O)N[C@H](C(=O)N[C@@H](Cc1ccc(O)cc1)C(N)=O)c1ccccc1 (H-AVP[Phg]Y-NH2)
Activity (MDA-MB-231): inactive | Activity (MCF7): inactive

pKd [1]: 7.40
Molecule: CN[C@@H](C)C(=O)N[C@H](C(=O)N1CCC[C@H]1C(=O)N[C@@H](Cc1ccccc1)C(=O)N[C@@H](Cc1ccc(O)cc1)C(N)=O)C(C)C (H-[NMeA]VPFY-NH2)
Activity (MDA-MB-231): inactive | Activity (MCF7): inactive

Molecule: CN[C@@H](C)C(=O)N[C@H](C(=O)N1C[C@H](c2ccccc2)C[C@H]1C(=O)NC(c1ccccc1)c1ccccc1)C(C)(C)C
Activity (MDA-MB-231): 50.1% | Activity (MCF7): 62.3%

Molecule: CN[C@@H](C)C(=O)N[C@H](C(=O)N1C[C@H](c2ccccc2)C[C@H]1C(=O)N[C@@H]1CCCc2ccccc21)C(C)(C)C
Activity (MDA-MB-231): 54.6% | Activity (MCF7): 79.4%

pKd [1]: 7.22
Molecule: H-AVPFY-NH2
Activity (MDA-MB-231): inactive | Activity (MCF7): inactive

Molecule: CN[C@@H](C)C(=O)N[C@H](C(=O)N1C[C@H](Oc2ccccc2)C[C@H]1C(=O)N[C@@H]1CCCc2ccccc21)C(C)(C)C
Activity (MDA-MB-231): 58.1% | Activity (MCF7): 70.8%
